Experimental findings from ChEMBL document CHEMBL4145691, “Metalloporphyrin-Catalyzed Oxidation of Sunitinib and Pazopanib, Two Anticancer Tyrosine Kinase Inhibitors: Evidence for New Potentially Toxic Metabolites” (J Med Chem, 2018) are described below.

Structures are written as SMILES.

Series [1] in a line: Drug level using sunitinib assessed as compound formation in presence of KHSO5 and Mn(III)TDCPP/Cl by NMR and mass spectrometry. It counts as physicochemical. The method, boiled down:
(§1)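 Biomimetic oxidation catalysed by Mn(III)-porphyrin with water-soluble oxygen donor (KHSO5 or MMPP), run in biphasic water/organic medium with a quaternary ammonium salt as phase-transfer catalyst. Products identified by NMR and mass spectrometry.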

A short description of series [2]: Retention time of the compound in human liver microsomes by UHPLC-MS analysis. It counts as ADME, microsome. The method, boiled down:
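Human liver microsomes (final 0.5 mg/mL protein) with NADPH regenerating system in 0.1 M phosphate pH 7.4, pre-incubated 5 min at 37 °C. Stopped with acetonitrile, centrifuged, filtered, supernatant analysed by UHPLC-MS (ESI+, full scan/MRM). No-NADPH negative control.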
A general note: Liver microsomes are vesicles of endoplasmic reticulum, rich in cytochrome P450 enzymes.

The nature of series [3]: Retention time of the compound in presence of KHSO5 and Mn(III)TDCPP/Cl by UHPLC-MS analysis. It counts as physicochemical. The essentials: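 Sunitinib oxidation mixture run by UHPLC-MS at 0.4 mL/min and 30 °C. Eluents: 5 mM ammonium formate pH 3.2, and 0.1% formic acid in acetonitrile. Gradient 5→35% B by 3.5 min, held to 5.5 min, then 95% by 6.5 min. ESI+, full scan m/z 200–500 plus MRM.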

Series [4] can be described thus: Drug level using pazopanib assessed as compound formation in presence of MMPP and Mn(III)TDCPP/Cl by NMR and mass spectrometry. It counts as physicochemical. The essentials:
as §1

Series [5] can be described thus: Retention time of the compound in presence of MMPP and Mn(III)TDCPP/Cl by UHPLC-MS analysis. It counts as physicochemical. The essentials:
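Pazopanib oxidation mixture run by UHPLC-MS at 0.4 mL/min and 30 °C. Eluents: 5 mM ammonium formate pH 3.2, and 0.1% formic acid in acetonitrile. ESI+, full scan m/z 200–520 plus MRM.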

In the case of `CCN(CC)CCNC(=O)c1c(C=O)[nH]c(/C=C2\C(=O)Nc3ccc(F)cc32)c1C`, the Product formation entry in series [1] is recorded as “Active”. The Retention_time in series [2] and in series [3] was 4.36 min each time.
`Cc1ccc(Nc2ncc(Cl)c(N(C)c3ccc4c(C)n(C)nc4c3)n2)cc1S(N)(=O)=O`: the Product formation result in series [4] is “Active”. Also, the Retention_time is on record as 3.54 min in series [2] and 3.55 min in series [5].
With `CC(=O)OCc1c2ccc(N(C)c3ccnc(Nc4ccc(C)c(S(N)(=O)=O)c4)n3)cc2nn1C`, the Product formation entry in series [4] is recorded as “Active”.
For the compound `Cc1ccc(Nc2ncc(Cl)c(N(C)c3ccc4c(CO)n(C)nc4c3)n2)cc1S(N)(=O)=O`, in series [4], the Product formation entry is “Active”. In addition, the Retention_time in series [5] is listed as 3.32 min.
For the compound `CCN(CC)CCNC(=O)c1c(/C=N/OC)[nH]c(/C=C2\C(=O)Nc3ccc(F)cc32)c1C`, the Retention_time came to 4.74 min in series [2] and 4.77 min in series [3].
For the compound `CC[N+]([O-])(CC)CCNC(=O)c1c(C)[nH]c(/C=C2\C(=O)Nc3ccc(F)cc32)c1C`, in series [1], the Product formation result is listed as “Active”.
Take `CCN(CC)CCNC(=O)c1c(CO)[nH]c(/C=C2\C(=O)Nc3ccc(F)cc32)c1C`: in series [1], the Product formation result is “Active”. Also, the Retention_time in series [2] and in series [3] was 4.36 min in each case.
For the compound `Cc1ccc(Nc2ncc(Cl)c(N(C)c3ccc4c(C=O)n(C)nc4c3)n2)cc1S(N)(=O)=O`, the Product formation entry in series [4] was “Active”. For the same compound, the Retention_time in series [5] came out at 3.63 min.
Turning to `CO/N=C/c1c2ccc(N(C)c3ccnc(Nc4ccc(C)c(S(N)(=O)=O)c4)n3)cc2nn1C`, the Product formation result in series [4] is reported as “Active”. Besides, the Retention time in series [5] lay in the range of 2.96 to 3.11 min.
For the compound `Cc1ccc(Nc2nccc(N(C)c3ccc4c(CO)n(C)nc4c3)n2)cc1S(N)(=O)=O`, the Product formation result in series [4] is given as “Active”. In addition, in series [5], the Retention_time turned out to be 2.56 min.
As for `Cc1ccc(Nc2nccc(N(C)c3ccc4c(C=O)n(C)nc4c3)n2)cc1S(N)(=O)=O`, the Product formation result in series [4] is “Active”. Moreover, the Retention_time worked out at 2.84 min in series [2] and 2.82 min in series [5].
As to `CCN(CC)CCNC(=O)c1c(COC)[nH]c(/C=C2\C(=O)Nc3ccc(F)cc32)c1C`, the Product formation entry in series [1] is reported as “Active”. The Retention time in series [3] was 4.56 min.
